Results filed as inconclusive are left out.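 How the source made its calls, unless noted: active means RAM network inhibition above 8.4% in each of two replicates, 3 SD over the compound average; inconclusive means above 8.4% inhibition in only one replicate; inactive means 8.4% inhibition or less in each replicate.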
Key:
[1] = OD615 S. cerevisiae growth inhibition, permissive medium, pilot counter-assay, permissive growth control for S. cerevisiae lifespan shortening project (AID 705;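 active means growth inhibition above 25% in both replicates, a cutoff set 3 SD above the mean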); conditions: OD615, 24 h, at 10 µM, stronger effect = higher value
In short: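 assay system = Saccharomyces cerevisiae strain carrying genetically modified DeaD replicative-lifespan system | technique = absorbance (optical density) at 615 nm | buffer or medium = permissive raffinose/galactose medium | timing = cells pre-grown 4 h, then 24 h compound exposure, 30 °C humidified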

[2] = Restrictive medium S. cerevisiae growth inhibition, OD615, pilot screen of yeast lifespan reduction project, restrictive growth control (AID 706;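 active means growth inhibition above a set limit, 3 SD over mean compound inhibition, in both replicates, cut at about 43% in these data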;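 further: modified DeaD lifespan yeast strain shifted to restrictive glucose medium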); conditions: OD615, 48 h, at 10 µM, stronger effect = higher value
In short: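 System: modified S. cerevisiae. Buffer or medium: CSMM-D glucose medium. Incubation: 4 h pre-growth plus 48 h compound exposure, 30 °C. Detection: absorbance (optical density) measured at 615 nm.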

[3] = viability gain of MRP-1-high H69AR cells under doxorubicin, pilot screen, MRP-1 activator project, CellTiter-Glo, duplicate (AID 807;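 active means viability increase at or above a cutoff of the median across tested compounds plus 3 SD, cut at about 8.5% in these data, passing the limit was not always enough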;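 further: compound pretreatment 18-22 h then 72 h combined with doxorubicin; 0% = doxorubicin alone and 100% = vehicle without doxorubicin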); conditions: H69AR viability with doxorubicin, CellTiter-Glo luminescence; at 10 µM; stronger effect = higher value
[4] = growth suppression of beta-catenin knockout HCT116, pilot screen, human colon tumor cells (AID 823;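 active means cell viability at or below a set limit in both duplicate runs, the limit being the all-compound median minus 4 SD, cut at about 23% in these data, passing the limit was not always enough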;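 further: 0% = wells killed by 20 µM Hyamine and 100% = untreated DMSO cell wells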); conditions: CellTiter-Glo, 60 h, at 10 µM, stronger effect = lower value
[5] = growth suppression of PTEN-deleted HCT116, pilot screen, cell-based, HCT116 clonal line, CellTiter-Glo (AID 824;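 active means viability at or below 27.92% in each of two runs, the all-compound median minus 4 SD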;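 further: 0% = 20 µM Hyamine control and 100% = vehicle cell control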); conditions: 60 h, at 10 µM, stronger effect = lower value
[6] = inhibitors of the yeast RAM network, pilot screen, dse1pr::URA3 reporter, 5-FOA selection (AID 869;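 active means inhibition over a set limit, the all-compound mean plus 3 SD, in both replicate runs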;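 further: 0% = DMSO wells with no growth and 100% = 10 µM 1-NA-PP1 with full growth; RAM network block rescues cells from 5-FOA so hits raise OD615 growth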); conditions: S. cerevisiae dse1pr::URA3 5-FOA growth, OD615, 2 d; at 10 µM; stronger effect = higher value; strain carries analog-sensitive mutant Cbk1 kinase
[7] = RAM signaling pathway blockade in yeast – S. cerevisiae, Pdr1DBD-CYC8 efflux-inhibited sensitized strain, primary screen (AID 1298);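 further: 0% = DMSO untreated cells without growth and 100% = 10 µM 1-NA-PP1 full growth; higher means more yeast growth rescued from 5-FOA killing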; conditions: S. cerevisiae cbk1-as DSE1-URA3 strain, 5-FOA growth OD615, 2 d; at 50 µM; stronger effect = higher value

COC(=O)C1=CN(CCCN2CCCC2=O)C=C(C(=O)OC)C1c1ccccc1C(F)(F)F
inactive: growth inhibition [1] -10% | growth inhibition [2] 1.3% | viability increase [3] -6.27% | viability [4] 39.6% | viability [5] 35.7% | inhibition [6] 0.125% | RAM network inhibition [7] 1.94%

CCOC(=O)N1CCN(c2ncnc3nc[nH]c23)CC1
inactive: growth inhibition [1] -8.7% | growth inhibition [2] -10.1% | viability increase [3] -1.85% | viability [4] 109% | viability [5] 106% | inhibition [6] 0.595% | RAM network inhibition [7] 4.23%

Cc1ccccc1Cn1c(CN2CCN(c3ccc(F)cc3)CC2)nc2c1c(=O)n(C)c(=O)n2C
inactive: growth inhibition [1] -12.2% | growth inhibition [2] -17.1% | viability increase [3] -3.7% | viability [4] 94.4% | viability [5] 92.2% | inhibition [6] 2.51% | RAM network inhibition [7] 7.93%

COc1ccc(NC(=O)Nc2c(C)n(C)n(-c3ccccc3)c2=O)cc1
inactive: growth inhibition [1] 1.73% | growth inhibition [2] 2.85% | viability increase [3] -2.06% | viability [4] 103% | viability [5] 97.9% | inhibition [6] 0.655% | RAM network inhibition [7] 1.34%

Cc1ccccc1NC(=O)CCn1c(=O)oc2ccccc21
inactive: growth inhibition [1] -3.42% | growth inhibition [2] -26.5% | viability increase [3] -1.87% | viability [4] 101% | viability [5] 91.3% | inhibition [6] 1.54% | RAM network inhibition [7] 3.96%

O=C(CCn1c(=O)oc2ccccc21)N1CCN(c2ccc(F)cc2)CC1
inactive: growth inhibition [1] 2.05% | growth inhibition [2] -4.67% | viability increase [3] -0.8% | viability [4] 107% | viability [5] 102% | inhibition [6] 1.09% | RAM network inhibition [7] 3.71%

Cc1cc(-c2ccccc2)n2ncc(C#N)c2n1
inactive: growth inhibition [1] -0.51% | growth inhibition [2] 2.26% | viability increase [3] -1.18% | viability [4] 103% | viability [5] 98.8% | inhibition [6] 1.17% | RAM network inhibition [7] 2.36%

COc1ccc(-c2[nH]ncc2-c2cnc(C)s2)c(O)c1
inactive: growth inhibition [1] -13.3% | growth inhibition [2] -13% | viability increase [3] -1.25% | viability [4] 99.2% | viability [5] 98.9% | inhibition [6] 2% | RAM network inhibition [7] 2.98%

O=C1NCCCC1C(=O)N1CCN(C(c2ccccc2)c2ccccc2)CC1 (stereo unspecified)
inactive: growth inhibition [1] 6.11% | growth inhibition [2] 11.2% | viability increase [3] 1% | viability [4] 98.5% | viability [5] 94.3% | inhibition [6] 0.65% | RAM network inhibition [7] 7.67%

CSc1nnc(Cn2c(=O)sc3ccccc32)n1C
inactive: growth inhibition [1] -4.88% | growth inhibition [2] -13% | viability increase [3] -1.82% | viability [4] 109% | viability [5] 99.4% | inhibition [6] 1.94% | RAM network inhibition [7] 6.98%

CCOC(=O)N1CCC(NC(=O)c2cnc3n(c2=O)CCS3)CC1
inactive: growth inhibition [1] -1% | growth inhibition [2] -6.85% | viability increase [3] 1.34% | viability [4] 101% | viability [5] 100% | inhibition [6] 2.27% | RAM network inhibition [7] 1.68%

CCC(C)NC(=O)CNC(=O)Cn1c(C)cc2ccccc2c1=O (stereo unspecified)
inactive: growth inhibition [1] -4.49% | growth inhibition [2] -8.84% | viability increase [3] -2.27% | viability [4] 102% | viability [5] 94.2% | inhibition [6] 0.04% | RAM network inhibition [7] 4.72%

CC(C)NC(=O)C1CCCN(c2nnc(-n3cccc3)s2)C1 (stereo unspecified)
inactive: growth inhibition [1] -0.35% | growth inhibition [2] 14.8% | viability increase [3] -3.11% | viability [4] 108% | viability [5] 97.6% | inhibition [6] -0.455% | RAM network inhibition [7] 0.02%

O=C(c1ccccc1F)N1CCN=C1SCc1cccnc1
inactive: growth inhibition [1] -22.1% | growth inhibition [2] 1.65% | viability increase [3] -1.2% | viability [4] 96.8% | viability [5] 99.8% | inhibition [6] 0.695% | RAM network inhibition [7] 4.47%

Cc1onc(-c2ccccc2Cl)c1C(=O)NCC1CCCO1 (stereo unspecified)
inactive: growth inhibition [1] -0.6% | growth inhibition [2] 3.56% | viability increase [3] -1.44% | viability [4] 88.7% | viability [5] 95.8% | inhibition [6] 1.24% | RAM network inhibition [7] -0.74%

CCCCCn1c(CCCNC(=O)CC)nc2ccccc21
inactive: growth inhibition [1] -8.6% | growth inhibition [2] -0.63% | viability increase [3] -2.94% | viability [4] 89% | viability [5] 97.6% | inhibition [6] 0.405% | RAM network inhibition [7] 2.13%

CC(Oc1ccccc1)C(=O)OCC(=O)NC(=O)NCc1ccco1 (stereo unspecified)
inactive: growth inhibition [1] -5% | growth inhibition [2] -0.75% | viability increase [3] -1.78% | viability [4] 97.9% | viability [5] 97.2% | inhibition [6] 3.58% | RAM network inhibition [7] 2.68%

C=CCOn1c(=O)c(C)[n+]([O-])c2ccccc21
inactive: growth inhibition [1] -11.6% | growth inhibition [2] -14.3% | viability increase [3] -0.5% | viability [4] 105% | viability [5] 98.2% | inhibition [6] -0.085% | RAM network inhibition [7] 5.63%

Clc1cc(NCc2cccs2)ccc1N1CCOCC1
inactive: growth inhibition [1] -13.5% | growth inhibition [2] -6.34% | viability increase [3] -3.46% | viability [4] 78.9% | viability [5] 92% | inhibition [6] 1.17% | RAM network inhibition [7] 4.21%

C=CCn1c(-c2ccco2)n[nH]c1=S
inactive: growth inhibition [1] 2.98% | growth inhibition [2] -4.35% | viability increase [3] -1.3% | viability [4] 110% | viability [5] 97.6% | inhibition [6] 1.58% | RAM network inhibition [7] 2.89%

COC(=O)c1sc2ccccc2c1N
inactive: growth inhibition [1] 1.37% | growth inhibition [2] 27.7% | viability increase [3] -3.26% | viability [4] 101% | viability [5] 94.6% | inhibition [6] 0.515% | RAM network inhibition [7] 2.29%

COc1cccc(C(=O)NCC(c2cccnc2)N2CCN(c3ccccc3OC)CC2)c1 (stereo unspecified)
inactive: growth inhibition [1] 1.37% | growth inhibition [2] -13.1% | viability increase [3] -2.58% | viability [4] 84.3% | viability [5] 78% | inhibition [6] 1.87% | RAM network inhibition [7] 1.46%

O=C(NCCC1=CCCCC1)C1CCN(c2nnc(-n3cccc3)s2)CC1
inactive: growth inhibition [1] 3.32% | growth inhibition [2] 4.32% | viability increase [3] -0.38% | viability [4] 85.2% | viability [5] 82.2% | inhibition [6] 2.42% | RAM network inhibition [7] 1.13%

CC(C)C(NS(=O)(=O)c1ccc2c(c1)oc(=O)n2C)C(=O)N1CCN(C2CCCCC2)CC1 (stereo unspecified)
inactive: growth inhibition [1] -2.87% | growth inhibition [2] -9.46% | viability increase [3] -3.02% | viability [4] 106% | viability [5] 95.6% | inhibition [6] 0.14% | RAM network inhibition [7] 6.54%

O=C(Cn1nc(Cc2cccnc2)c2ccccc2c1=O)N1CCN(c2ccccn2)CC1
inactive: growth inhibition [1] 4.64% | growth inhibition [2] 2.73% | viability increase [3] 0.48% | viability [4] 94.8% | viability [5] 100% | inhibition [6] 0.985% | RAM network inhibition [7] -0.56%

CCOC(=O)CSc1nc2ccccc2c(=O)[nH]1
inactive: growth inhibition [1] -13.4% | growth inhibition [2] -17.3% | viability increase [3] -0.36% | viability [4] 105% | viability [5] 100% | inhibition [6] 1.74% | RAM network inhibition [7] 3.03%

COc1cccc(N2CCN(C3CC(=O)N(c4ccc(Cl)cc4)C3=O)CC2)c1 (stereo unspecified)
inactive: growth inhibition [1] -8.98% | growth inhibition [2] -2.62% | viability increase [3] -0.33% | viability [4] 96.2% | viability [5] 91.6% | inhibition [6] 0.57% | RAM network inhibition [7] 5.46%

Cn1cnnc1SCC(=O)Nc1ccccc1
inactive: growth inhibition [1] -6.99% | growth inhibition [2] -16.3% | viability increase [3] 2.03% | viability [4] 100% | viability [5] 102% | inhibition [6] -0.32% | RAM network inhibition [7] 1.79%

CCOC(=O)C1CCCCN1C(=O)CCc1c(C)nc2cc(-c3ccccc3)nn2c1C (stereo unspecified)
inactive: growth inhibition [1] 4.13% | growth inhibition [2] -4.46% | viability increase [3] 1.11% | viability [4] 52.9% | viability [5] 78% | inhibition [6] 1.38% | RAM network inhibition [7] -2.1%

c1ccc(Cn2nnc3c(N4CCOCC4)ncnc32)cc1
inactive: growth inhibition [1] -15.8% | growth inhibition [2] -25.2% | viability increase [3] -1.15% | viability [4] 92.7% | viability [5] 89.5% | inhibition [6] 0.93% | RAM network inhibition [7] -0.79%

O=C(CCCc1c[nH]c2ccccc12)N1CCN(c2ccc(N3CCOCC3)nn2)CC1
inactive: growth inhibition [1] -2.69% | growth inhibition [2] -3.36% | viability increase [3] -1.4% | viability [4] 102% | viability [5] 105% | inhibition [6] 0.485% | RAM network inhibition [7] -0.41%

CN(C)S(=O)(=O)Nc1ccc2c(c1)Cc1ccccc1-2
inactive: growth inhibition [1] -17.4% | growth inhibition [2] -9.69% | viability increase [3] -2.09% | viability [4] 92.3% | viability [5] 88.5% | inhibition [6] 1% | RAM network inhibition [7] 4.68%

CCCCn1c(=O)[nH]c2ccccc21
inactive: growth inhibition [1] -4.76% | growth inhibition [2] -21.1% | viability increase [3] -1.44% | viability [4] 106% | viability [5] 104% | inhibition [6] 1.69% | RAM network inhibition [7] 2.05%
